Experimental data reported in ChEMBL document CHEMBL1687906, “Discovery of novel and potent orally active calcium-sensing receptor antagonists that stimulate pulselike parathyroid hormone secretion: synthesis and structure-activity relationships of tetrahydropyrazolopyrimidine derivatives” (J Med Chem, 2011).
Values after ≈ are worked out from the molar mass of the structure shown. Active and inactive are the calls of the source. The rule behind the calls is not given here.

Legend:
Caco-2 [1] = assay: Apparent permeability across apical to basolateral side in human Caco2 cells at 10 umol/L; type: ADME, cell-based; conditions: caco-2, 10 µM
Procedure, shortened: (§1)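 Confluent Caco-2 monolayers on collagen-coated polycarbonate Transwell membranes. Buffer is HBSS with 10 mmol/L HEPES, 15 mmol/L glucose and 1% BSA, pH 7.3-7.5. Compound at 10 μmol/L dosed apically (A-to-B) or basolaterally (B-to-A), 37 °C, 5% CO2. Receivers sampled at 1 and 2 h. Lucifer yellow integrity check and cell-free blank run. LC/MS/MS read-out; Papp calculated; duplicates.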

Caco-2 [2] = assay: Apparent permeability across apical to basolateral side of human Caco2 cells at 10 umol/L; type: ADME, cell-based; conditions: caco-2, 10 µM, in the assay text read “basolateral to apical” for “apical to basolateral”; procedure, shortened: as §1
[3] = Metabolic stability in rat hepatic microsomes after 20 mins by HPLC/MS analysis; type: ADME; conditions: liver microsomes, read-out: Stability
Procedure, shortened: (§2)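 Hepatic microsomes, 0.2 mg/mL protein, in 50 mmol/L potassium phosphate pH 7.4 with […] test compound. An NADPH-generating system (MgCl2, glucose-6-phosphate, β-NADP+, G6PDH) added at 10% of the reaction volume. Incubated at 37 °C for 0 and 20 min.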

[4] = Metabolic stability in human hepatic microsomes after 20 mins by HPLC/MS analysis; type: ADME; conditions: liver microsomes, read-out: Stability; procedure, shortened: as §2
[5] = biological target: T1, Extracellular calcium-sensing receptor (Homo sapiens, UniProt P41180); assay: Inhibition of CaSR expressed in CHO cells incubated with compound for 10 mins measured after 1 hr by [35S]GTPgammaS binding assay; type: functional, cell-based
T1 sequence (P41180 whole entry): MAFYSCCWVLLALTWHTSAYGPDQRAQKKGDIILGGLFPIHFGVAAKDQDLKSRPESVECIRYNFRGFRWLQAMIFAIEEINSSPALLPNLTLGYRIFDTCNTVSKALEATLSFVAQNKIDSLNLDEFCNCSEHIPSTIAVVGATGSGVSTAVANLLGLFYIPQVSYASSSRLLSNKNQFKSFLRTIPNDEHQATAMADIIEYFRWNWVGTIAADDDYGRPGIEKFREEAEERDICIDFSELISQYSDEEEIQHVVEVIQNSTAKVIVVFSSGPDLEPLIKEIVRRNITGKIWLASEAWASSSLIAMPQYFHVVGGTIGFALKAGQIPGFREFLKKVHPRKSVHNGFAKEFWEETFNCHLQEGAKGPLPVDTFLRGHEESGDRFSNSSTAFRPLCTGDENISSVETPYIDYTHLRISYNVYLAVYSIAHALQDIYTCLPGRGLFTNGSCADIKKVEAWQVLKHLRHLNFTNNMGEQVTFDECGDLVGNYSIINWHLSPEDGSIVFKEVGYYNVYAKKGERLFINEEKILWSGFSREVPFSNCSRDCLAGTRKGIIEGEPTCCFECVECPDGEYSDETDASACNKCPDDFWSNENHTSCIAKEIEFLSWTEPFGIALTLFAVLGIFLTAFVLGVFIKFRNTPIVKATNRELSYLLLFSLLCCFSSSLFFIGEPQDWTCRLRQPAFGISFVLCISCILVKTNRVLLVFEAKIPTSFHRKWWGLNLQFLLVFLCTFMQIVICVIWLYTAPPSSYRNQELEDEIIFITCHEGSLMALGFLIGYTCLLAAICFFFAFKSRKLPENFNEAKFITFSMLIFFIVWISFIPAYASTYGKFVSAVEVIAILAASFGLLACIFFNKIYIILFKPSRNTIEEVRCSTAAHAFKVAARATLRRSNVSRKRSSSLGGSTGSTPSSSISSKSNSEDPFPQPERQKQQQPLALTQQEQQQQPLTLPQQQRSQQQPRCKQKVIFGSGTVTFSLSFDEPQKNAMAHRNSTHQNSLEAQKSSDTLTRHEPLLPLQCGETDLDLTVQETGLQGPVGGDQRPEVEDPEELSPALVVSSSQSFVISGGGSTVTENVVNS
Procedure, shortened: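 Membranes from CaSR-expressing CHO cells preincubated with compound for 10 min. Binding then run 1 h at room temperature in 20 mM HEPES pH 7.4, 100 mM NaCl, 1 mM MgCl2, 167 μg/mL DTT, 5 μM GDP, 0.4 nM [35S]GTPγS and 6 mM CaCl2. Samples filtered through GF/C and washed with PBS; radioactivity counted by scintillation. IC50 obtained by nonlinear regression.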

[6] = Thermodynamic solubility of the compound in aqueous buffer containing 20 mmol/L sodium glycochenodeoxycholate at pH 6.8 by HPLC analysis; type: physicochemical; conditions: aqueous buffer with 20 mmol/L sodium glycochenodeoxycholate
Procedure, shortened: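 Compound added to pH 6.8 aqueous buffer containing 20 mmol/L sodium glycochenodeoxycholate; after incubation, precipitate removed by filtration and filtrate concentration determined by HPLC.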

Rattus norvegicus [7] = assay: Increase of PTH level in rat plasma at 10 mg/kg, po after 2 hrs by ELISA; type: functional, organism-based; design: dose 10 mg/kg
[8] = AUC (0 to 24 hrs) in Crl:CD(SD) rat at 10 mg/kg, po; type: ADME, organism-based; design: time < 24 hr, dose 10 mg/kg, route oral; conditions: plasma
Procedure, shortened: (§3)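 Nonfasted female Crl:CD(SD) rats, 12 weeks old, n = 3, given 10 mg/kg orally as a 0.5% methylcellulose suspension. Plasma collected at 0.25, 0.5, 1, 2, 4, 8 and 24 h, deproteinized with acetonitrile, diluted with 0.01 mol/L ammonium acetate. Drug measured by HPLC on an ODS column, ammonium acetate/acetonitrile 3/7, 40 °C, UV 262 nm.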

[9] = Mean residence time in Crl:CD(SD) rat at 10 mg/kg, po; type: ADME, organism-based; design: dose 10 mg/kg, route oral; conditions: in vivo; procedure, shortened: as §3
[10] = Cmax in Crl:CD(SD) rat at 10 mg/kg, po; type: ADME, organism-based; design: dose 10 mg/kg, route oral; conditions: in vivo; procedure, shortened: as §3
[11] = Tmax in Crl:CD(SD) rat at 10 mg/kg, po; type: ADME, organism-based; design: dose 10 mg/kg, route oral; conditions: in vivo; procedure, shortened: as §3
Rattus norvegicus [12] = assay: Increase of PTH level in rat plasma at 10 mg/kg, po after 30 mins by ELISA; type: functional
Rattus norvegicus [13] = assay: Induction of bone formation in osteopenic ovariectomized CD(SD)IGS rat model assessed as plasma osteocalcin level at 10 mg/kg, po administered once daily for 3 months measured after 2 months by RIA (reference value: 21.1+/- 2.4 ng/ml); type: functional
Rattus norvegicus [14] = assay: Induction of bone formation in osteopenic ovariectomized CD(SD)IGS rat model assessed as proximal tibia bone mineral density at 10 mg/kg, po administered once daily for 3 months measured after 1 day last post treatment (reference value: 649+/- 8 mg/cm3); type: functional
Rattus norvegicus [15] = assay: Induction of bone formation in osteopenic ovariectomized CD(SD)IGS rat model assessed as distal femur BMD at 10 mg/kg, po administered once daily for 3 months measured after 1 day last post treatment (reference value: 622+/- 7 mg/cm3); type: functional

| IC50 [5] [nM] | solubility thermodynamic [6] [µg/mL] | SMILES | other results |
| --- | --- | --- | --- |
| 5.5 | 15.6 (≈ 36.2 µM) | CCC(CC)(NC(=O)c1cnn2c1NC(c1ccccc1)CC2(C)C)c1ccc(C)cc1 (stereo not drawn) | microsomal CLint [3]: 164 µL/min/mg; microsomal CLint [4]: 122 µL/min/mg |
| 7.3 | 8.5 (≈ 19.6 µM) | CCC(CC)(NC(=O)c1cnn2c1NC(c1ccccc1)CC2(C)C)c1ccc(F)cc1 (stereo not drawn) | microsomal CLint [3]: 129 µL/min/mg; microsomal CLint [4]: 89 µL/min/mg |
|  | 126 | CCC(CC)(NC(=O)c1cnn2c1NC(c1ccccc1)CC2(C)C)c1ccc(Cl)cc1.Cl (stereo not drawn) | AUC(0-t) at 24 h [8]: 2460 ng·h/mL; MRT [9]: 5.65 h; Cmax [10]: 374 ng/mL; Tmax [11]: 0.67 h |
| 6.6 | 59.6 (≈ 133 µM) | CCC(CC)(NC(=O)c1cnn2c1NC(c1ccccc1)CC2(C)C)c1ccc(OC)cc1 (stereo not drawn) | microsomal CLint [3]: 158 µL/min/mg; microsomal CLint [4]: 67 µL/min/mg |
|  | 202 | CC(=O)O.CCC(CC)(NC(=O)c1cnn2c1NC(c1ccccc1)CC2(C)C)c1ccc(Cl)cc1 (stereo not drawn) |  |
| 4.9 | 140 | CCC(CC)(NC(=O)c1cnn2c1NC(c1ccccc1)CC2(C)C)c1ccc(C)cc1.Cl (racemic) | Activity (Rattus norvegicus [12]): 120 pg/mL; AUC(0-t) at 24 h [8]: 2460 ng·h/mL; Papp (Caco-2 [1]): 58.9 10^-6 cm/s; MRT [9]: 5.65 h; Activity (Rattus norvegicus [13]): 28.4 ng/mL; Papp (Caco-2 [2]): 42.7 10^-6 cm/s; Activity (Rattus norvegicus [14]): 700 mg/cm3; Cmax [10]: 374 ng/mL; Activity (Rattus norvegicus [15]): 660 mg/cm3; Tmax [11]: 0.67 h |
| 31 |  | CCC(CC)(NC(=O)c1cnn2c1N[C@H](c1ccccc1)CC2(C)C)c1ccc(C)cc1 |  |
|  | 118 | CCC(CC)(NC(=O)c1cnn2c1NC(c1ccccc1)CC2(C)C)c1ccc(C)cc1.CS(=O)(=O)O (stereo not drawn) |  |
| 7.4 | 54 (≈ 120 µM) | CCC(CC)(NC(=O)c1cnn2c1NC(c1ccccc1)CC2(C)C)c1ccc(Cl)cc1 (stereo not drawn) | Papp (Caco-2 [1]): 52.6 10^-6 cm/s; Papp (Caco-2 [2]): 36.8 10^-6 cm/s; microsomal CLint [3]: 57 µL/min/mg; microsomal CLint [4]: 18 µL/min/mg |
| 31 |  | CCC(CC)(NC(=O)c1cnn2c1NC(c1ccccc1)CC2(C)C)c1ccc(OC(C)=O)cc1 (stereo not drawn) |  |
| 2.3 |  | CCC(CC)(NC(=O)c1cnn2c1N[C@@H](c1ccccc1)CC2(C)C)c1ccc(C)cc1 |  |

Second part, the compound before the results:

| SMILES | IC50 [5] [nM] | solubility thermodynamic [6] [µg/mL] | other results |
| --- | --- | --- | --- |
| CCC(CC)(NC(=O)c1cnn2c1NC(c1ccccc1)CC2(C)C)c1ccc(C(F)(F)F)cc1 (stereo not drawn) | 7.6 | 4.6 (≈ 9.49 µM) | Papp (Caco-2 [1]): 32.7 10^-6 cm/s; Papp (Caco-2 [2]): 24.2 10^-6 cm/s; microsomal CLint [3]: 13 µL/min/mg; microsomal CLint [4]: 14 µL/min/mg |
| CCC(CC)(NC(=O)c1cnn2c1NC(c1ccccc1)CC2(C)C)c1ccc(Cl)cc1.CS(=O)(=O)O (stereo not drawn) |  | 164 |  |
| CCC(CC)(NC(=O)c1cnn2c1NC(c1ccccc1)CC2(C)C)c1ccc(C)cc1 (racemic) |  |  | Activity (Rattus norvegicus [7]): inactive |
| CCC(CC)(NC(=O)c1cnn2c1NC(c1ccccc1)CC2(C)C)c1cccc(F)c1 (stereo not drawn) | 25 |  |  |
| O=C(NC(c1ccccc1)c1ccccc1)c1cnn2c1N[C@H](c1ccccc1)C[C@@H]2C(F)(F)F | 380 |  |  |
| CC1(C)CC(c2ccccc2)Nc2c(C(=O)NC(c3ccc(C(F)(F)F)cc3)(C3CCCCC3)C3CCCCC3)cnn21 (stereo not drawn) | 150 |  |  |
| CCC(CC)(NC(=O)c1cnn2c1NC(c1ccccc1)CC2(C)C)c1ccccc1F (stereo not drawn) | 12 |  |  |
| CCOC(=O)c1ccc(C(CC)(CC)NC(=O)c2cnn3c2NC(c2ccccc2)CC3(C)C)cc1 (stereo not drawn) [listing 1 of 2 here] | 5.2 | 5.4 (≈ 11.1 µM) |  |
| CCCC(CCC)(NC(=O)c1cnn2c1NC(c1ccccc1)CC2(C)C)c1ccc(C(F)(F)F)cc1 (stereo not drawn) | 4.4 |  |  |
| CCC(CC)(NC(=O)c1cnn2c1NC(c1ccccc1)CC2(C)C)c1ccccc1 (stereo not drawn) | 3.4 | 22.3 (≈ 53.5 µM) | microsomal CLint [3]: 215 µL/min/mg; microsomal CLint [4]: 209 µL/min/mg |
| CC(C)(NC(=O)c1cnn2c1NC(c1ccccc1)CC2(C)C)c1ccc(C(F)(F)F)cc1 (stereo not drawn) | 3.5 |  |  |
| CCC(CC)(NC(=O)c1cnn2c1NC(c1ccccc1)CC2(C)C)c1ccc(OCc2ccccc2)cc1 (stereo not drawn) | 8.5 | 24.3 (≈ 46.5 µM) | microsomal CLint [3]: 24 µL/min/mg; microsomal CLint [4]: 48 µL/min/mg |
| O=C(NCc1ccc(C(F)(F)F)cc1)c1cnn2c1N[C@H](c1ccccc1)C[C@@H]2C(F)(F)F | 2900 |  |  |
| CCCCC(CCCC)(NC(=O)c1cnn2c1NC(c1ccccc1)CC2(C)C)c1ccc(C(F)(F)F)cc1 (stereo not drawn) | 23 |  |  |
| CC(C)C(NC(=O)c1cnn2c1NC(c1ccccc1)CC2(C)C)(c1ccc(C(F)(F)F)cc1)C(C)C (stereo not drawn) | 30 |  |  |
| CCC(CC)(NC(=O)c1cnn2c1NC(c1ccccc1)CC2(C)C)c1ccc(Cl)cc1.O=S(=O)(O)O (stereo not drawn) |  | 202 |  |
| CCC(CC)(NC(=O)c1cnn2c1NC(c1ccccc1)CC2(C)C)c1cccc(Cl)c1 (stereo not drawn) | 17 |  |  |
| CCOC(=O)c1ccc(C(CC)(CC)NC(=O)c2cnn3c2NC(c2ccccc2)CC3(C)C)cc1 (stereo not drawn) [listing 2 of 2 here] |  |  | microsomal CLint [3]: 138 µL/min/mg; microsomal CLint [4]: 91 µL/min/mg |
| CCC(CC)(NC(=O)c1cnn2c1NC(c1ccccc1)CC2(C)C)c1ccc(COC(C)=O)cc1 (stereo not drawn) | 14 |  |  |
| CCC(=O)Oc1ccc(C(CC)(CC)NC(=O)c2cnn3c2NC(c2ccccc2)CC3(C)C)cc1 (stereo not drawn) | 12 |  |  |
